# Results as given in ChEMBL document CHEMBL2146456, “Identification and characterization of GABA(A) receptor modulatory diterpenes from Biota orientalis that decrease locomotor activity in mice” (J Nat Prod, 2011).
# Calls of active or inactive are those of the source. The calls are words filed in the database; no cut-off is given here.
# What was measured:
# Oocyte [1] = experiment: Allosteric modulation of gamma-aminobutyric acid receptor A alpha1beta2gamma2S expressed in Xenopus oocytes assessed as potentiation of GABA-mediated chloride current at 100 uM by voltage clamp analysis relative to control; type: cell-based
# In short: (§1)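 Oocytes were injected with α1β2γ2S, α1β3γ2S, α2β2γ2S, α3β2γ2S or α5β2γ2S cRNAs at a 1:1:10 ratio. Two-electrode voltage clamp was run 1–5 days post-injection in HEPES-buffered saline at pH 7.4. Compounds in GABA EC5–10 (3–10 μM) were given by automated fast perfusion: screening at 10 and 100 μM (n = 2), otherwise concentration series. Potentiation = I(GABA+Comp)/IGABA − 1, with nonlinear regression fits.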
# Oocyte [2] = experiment: Allosteric modulation of gamma-aminobutyric acid receptor A alpha1beta2gamma2S expressed in Xenopus oocytes assessed as potentiation of GABA-mediated chloride current at 10 uM by voltage clamp analysis relative to control; type: cell-based; in short: as §1
# Oocyte [3] = experiment: Allosteric modulation of gamma-aminobutyric acid receptor A alpha1beta2gamma2S expressed in Xenopus oocytes assessed as potentiation of GABA-mediated chloride current at 0.1 to 500 uM by voltage clamp analysis relative to control; type: cell-based
# In short: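 Two-electrode voltage clamp on Xenopus oocytes injected with α1, β2, γ2S cRNA at a 1:1:10 ratio, recorded on days 1–5 at a holding potential of […]. Bath: 90 mM NaCl, 1 mM KCl, 1 mM MgCl2, 1 mM CaCl2, 5 mM HEPES pH 7.4. Compound was co-applied by fast perfusion with GABA EC5-10 (typically 3–10 μM). Potentiation was calculated as I(GABA+Comp)/IGABA − 1, and concentration-response curves were fitted by nonlinear regression.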
# [4] = (§2) Allosteric modulation of gamma-aminobutyric acid receptor A alpha1beta2gamma2S expressed in Xenopus oocytes assessed as potentiation of GABA-mediated chloride current by voltage clamp analysis; type: cell-based; details: Oocyte; in short: as §1
# Oocyte [5] = experiment: Allosteric modulation of gamma-aminobutyric acid receptor A alpha3beta2gamma2S expressed in Xenopus oocytes assessed as potentiation of GABA-mediated chloride current at 0.1 to 500 uM by voltage clamp analysis relative to control; type: cell-based; in short: as §1
# Oocyte [6] = experiment: (§3) Allosteric modulation of gamma-aminobutyric acid receptor A alpha1beta1gamma2S expressed in Xenopus oocytes assessed as potentiation of GABA-mediated chloride current by voltage clamp analysis; type: cell-based
# In short: (§4)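 α1β1γ2S cRNAs (3:1:10) injected into Xenopus oocytes and recorded 1–5 days later by two-microelectrode voltage clamp. Bath was 90 mM NaCl, 1 mM KCl, 1 mM MgCl2, 1 mM CaCl2, 5 mM HEPES, pH 7.4. Compound was co-applied by fast perfusion with GABA at EC5–10 (3–10 μM). Enhancement = I(GABA+Comp)/IGABA − 1. Concentration-response curves fitted by nonlinear regression.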
# [7] = as §3; type: cell-based; details: Oocyte; in short: as §4
# Oocyte [8] = experiment: Agonist activity at gamma-aminobutyric acid receptor A alpha3beta2gamma2S expressed in Xenopus oocytes assessed as potentiation of GABA-mediated chloride current by voltage clamp analysis; type: functional, cell-based; in short: as §1
# Oocyte [9] = experiment: Agonist activity at gamma-aminobutyric acid receptor A alpha1beta3gamma2S expressed in Xenopus oocytes assessed as potentiation of GABA-mediated chloride current by voltage clamp analysis; type: functional, cell-based; in short: as §1
# Oocyte [10] = experiment: Allosteric modulation of gamma-aminobutyric acid receptor A alpha1beta1gamma2S expressed in Xenopus oocytes assessed as potentiation of GABA-mediated chloride current at 0.1 to 500 uM by voltage clamp analysis relative to control; type: cell-based; in short: as §4
# Oocyte [11] = experiment: Allosteric modulation of gamma-aminobutyric acid receptor A alpha2beta2gamma2S expressed in Xenopus oocytes assessed as potentiation of GABA-mediated chloride current at 0.1 to 500 uM by voltage clamp analysis relative to control; type: cell-based; in short: as §1
# Oocyte [12] = experiment: (§5) Allosteric modulation of gamma-aminobutyric acid receptor A alpha2beta2gamma2S expressed in Xenopus oocytes assessed as potentiation of GABA-mediated chloride current by voltage clamp analysis; type: cell-based; in short: as §1
# [13] = as §5; type: cell-based; details: Oocyte; in short: as §1
# Oocyte [14] = experiment: Agonist activity at gamma-aminobutyric acid receptor A alpha2beta2gamma2S expressed in Xenopus oocytes assessed as potentiation of GABA-mediated chloride current by voltage clamp analysis; type: functional, cell-based; in short: as §1
# [15] = molecular target: T1, GABA-A receptor; GABA-A site (alpha1/beta2 interface) (Homo sapiens) (UniProt P14867+P47870); experiment: Allosteric modulation of gamma-aminobutyric acid receptor A alpha1beta2 expressed in Xenopus oocytes assessed as potentiation of GABA-mediated chloride current at 100 uM by voltage clamp analysis; type: cell-based; details: Oocyte
# Oocyte [16] = experiment: Agonist activity at gamma-aminobutyric acid receptor A alpha1beta2gamma2S expressed in Xenopus oocytes assessed as potentiation of GABA-mediated chloride current by voltage clamp analysis; type: functional, cell-based; in short: as §1
# Oocyte [17] = experiment: Allosteric modulation of gamma-aminobutyric acid receptor A alpha5beta2gamma2S expressed in Xenopus oocytes assessed as potentiation of GABA-mediated chloride current at 0.1 to 500 uM by voltage clamp analysis relative to control; type: cell-based; in short: as §1
# Oocyte [18] = experiment: (§6) Allosteric modulation of gamma-aminobutyric acid receptor A alpha5beta2gamma2S expressed in Xenopus oocytes assessed as potentiation of GABA-mediated chloride current by voltage clamp analysis relative to control; type: cell-based; in short: as §1
# [19] = as §6; type: cell-based; details: Oocyte; in short: as §1
# Oocyte [20] = experiment: Allosteric modulation of gamma-aminobutyric acid receptor A alpha1beta2gamma2S expressed in Xenopus oocytes assessed as potentiation of GABA-mediated chloride current at 500 uM by voltage clamp analysis relative to control; type: cell-based; in short: as §1
# Oocyte [21] = experiment: Agonist activity at gamma-aminobutyric acid receptor A alpha5beta2gamma2S expressed in Xenopus oocytes assessed as potentiation of GABA-mediated chloride current by voltage clamp analysis; type: functional, cell-based; in short: as §1
# Oocyte [22] = experiment: as §2; type: cell-based; in short: as §1
# [23] = molecular target: T1, GABA-A receptor; GABA-A site (alpha1/beta2 interface) (Homo sapiens); experiment: Allosteric modulation of gamma-aminobutyric acid receptor A alpha1beta2 expressed in Xenopus oocytes assessed as potentiation of GABA-mediated chloride current at 30 uM by voltage clamp analysis; type: cell-based; details: Oocyte
# Oocyte [24] = experiment: Allosteric modulation of gamma-aminobutyric acid receptor A alpha1beta3gamma2S expressed in Xenopus oocytes assessed as potentiation of GABA-mediated chloride current at 0.1 to 500 uM by voltage clamp analysis relative to control; type: cell-based; in short: as §1
# Oocyte [25] = experiment: Agonist activity at gamma-aminobutyric acid receptor A alpha1beta1gamma2S expressed in Xenopus oocytes assessed as potentiation of GABA-mediated chloride current at 300 uM by voltage clamp analysis; type: functional, cell-based; in short: as §4
# Oocyte [26] = experiment: (§7) Allosteric modulation of gamma-aminobutyric acid receptor A alpha3beta2gamma2S expressed in Xenopus oocytes assessed as potentiation of GABA-mediated chloride current by voltage clamp analysis; type: cell-based; in short: as §1
# [27] = as §7; type: cell-based; details: Oocyte; in short: as §1
# Oocyte [28] = experiment: Allosteric modulation of gamma-aminobutyric acid receptor A alpha1beta2gamma2S expressed in Xenopus oocytes assessed as potentiation of GABA-mediated chloride current at 100 uM by voltage clamp analysis; type: cell-based; in short: as §1
# Oocyte [29] = experiment: Allosteric modulation of gamma-aminobutyric acid receptor A alpha1beta2gamma2S expressed in Xenopus oocytes assessed as potentiation of GABA-mediated chloride current at 30 uM by voltage clamp analysis; type: cell-based; in short: as §1
# Oocyte [30] = experiment: (§8) Allosteric modulation of gamma-aminobutyric acid receptor A alpha1beta3gamma2S expressed in Xenopus oocytes assessed as potentiation of GABA-mediated chloride current by voltage clamp analysis; type: cell-based; in short: as §1
# [31] = as §8; type: cell-based; details: Oocyte; in short: as §1
smiles,measurement,setting,value
C=C[C@]1(C)C=C2CC[C@H]3[C@](C)(C=O)[C@@H](O)CC[C@]3(C)[C@H]2CC1,Imax,Oocyte [1],3%
same,Imax,Oocyte [2],3.8%
CC(C)c1c(O)ccc2c1CC[C@H]1C(C)(C)CCC[C@]21C,Imax,Oocyte [1],-15.1%
same,Imax,Oocyte [2],-10.6%
CCc1cc2c(s1)N(C)C(=O)CN=C2c1ccccc1Cl [CLOTIAZEPAM],Imax,Oocyte [3],260%
same,EC50,[4],0.184 µM
Cc1nnc2n1-c1ccc(Cl)cc1C(c1ccccc1Cl)=NC2 [TRIAZOLAM],Imax,Oocyte [3],253%
same,EC50,[4],0.022 µM
C=C[C@@]1(C)CC[C@H]2C(=CC[C@@H]3[C@]2(C)CCC[C@@]3(C)C(=O)O)C1 [ISOPIMARIC ACID],Imax,Oocyte [5],1070%
same,Activity,Oocyte [6],Dose-dependent effect
same,EC50,[7],290 µM
same,Activity,Oocyte [8],inactive
same,Activity,Oocyte [9],inactive
same,Imax,Oocyte [10],716%
same,Imax,Oocyte [11],1030%
same,Activity,Oocyte [12],Dose-dependent effect
same,EC50,[13],365 µM
same,Activity,Oocyte [14],inactive
same,Activity,[15],Active
same,Activity,Oocyte [16],inactive
same,Imax,Oocyte [17],472%
same,Activity,Oocyte [18],Dose-dependent effect
same,EC50,[19],317 µM
same,Imax,Oocyte [20],425%
same,Activity,Oocyte [21],inactive
same,Activity,Oocyte [22],Dose-dependent effect
same,EC50,[4],142 µM
same,Activity,[23],Active
same,Imax,Oocyte [24],476%
same,Activity,Oocyte [25],inactive
same,Activity,Oocyte [26],Dose-dependent effect
same,EC50,[27],724 µM
same,Activity,Oocyte [28],Active
same,Activity,Oocyte [29],Active
same,Activity,Oocyte [30],Dose-dependent effect
same,EC50,[31],257 µM
